Assay results as given in the array DNA melting data of Ke et al. (doi:10.1101/2024.01.08.574731).

Key:
[1] = folding enthalpy; higher = less favourable; fluorescence melt of hairpins on a sequencing array, two-state fit; settings: sodium 0.088 M
Procedure, shortened: (§1)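 Bootstrapped two-state fits yielded melting temperature and folding enthalpy for library hairpins. Cy3 fluorescence, with annealed Cy3 and quencher oligos, was imaged on a sequenced MiSeq flow cell in 50 mM Na-HEPES pH 8.0, 25 mM NaCl in 2.5 °C steps up to 60 °C, and normalised to pre-quench Cy3 and to control constructs. Four replicates were combined by inverse variance, and fitted temperatures were raised by 9.35 °C to match UV melts.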

[2] = melting temperature; fluorescence melt of hairpins on a sequencing array, two-state fit, raised by 9.35 °C to match UV melts; settings: sodium 0.088 M
Procedure, shortened: as §1

Row | Sequence | folding enthalpy [1] | Tm [2]
1 | GATCATCGACATGATC ((((((....)))))) | -30.4 kcal/mol | 44.8 °C
2 | GATCATCGGTATGATC ((((((....)))))) | -34.2 kcal/mol | 46.5 °C
3 | GATCATCGTCATGATC ((((((....)))))) | -32.4 kcal/mol | 45.4 °C
4 | GATCATCTAAATGATC ((((((....)))))) | -35.9 kcal/mol | 47.4 °C
5 | GATCATCTGGATGATC ((((((....)))))) | -44.9 kcal/mol | 53 °C
6 | GATCATCTTAATGATC ((((((....)))))) | -36.5 kcal/mol | 49 °C
7 | GATCATCTTATGATC ((((((...)))))) | -34.7 kcal/mol | 49.8 °C
8 | GATCATCTTTATGATC ((((((....)))))) | -32.3 kcal/mol | 47.9 °C
9 | GATCATGACTATGATC ((((((....)))))) | -48.6 kcal/mol | 54.2 °C
10 | GATCATGAGCATGATC ((((((....)))))) | -36.8 kcal/mol | 48 °C
11 | GATCATGATAATGATC ((((((....)))))) | -48.7 kcal/mol | 55.4 °C
12 | GATCATGCCAATGATC ((((((....)))))) | -45.4 kcal/mol | 58.5 °C
13 | GATCATGCGATGATC ((((((...)))))) | -31.9 kcal/mol | 46.9 °C
14 | GATCATGCTTATGATC ((((((....)))))) | -35.9 kcal/mol | 48 °C
15 | GATCATGGAAACGTGATC (((((.(....).))))) | -31.7 kcal/mol | 46.5 °C
16 | GATCATGGAAATGATC ((((((....)))))) | -36 kcal/mol | 52.4 °C
17 | GATCATGGCGATGATC ((((((....)))))) | -49.1 kcal/mol | 51.5 °C
18 | GATCATGGGCATGATC ((((((....)))))) | -38 kcal/mol | 49.6 °C
19 | GATCATGTACATGATC ((((((....)))))) | -40.7 kcal/mol | 56.5 °C
20 | GATCATGTGGATGATC ((((((....)))))) | -35.2 kcal/mol | 47.3 °C
21 | GATCATGTTGATGATC ((((((....)))))) | -41.2 kcal/mol | 48.4 °C
22 | GATCATTCTATGATC ((((((...)))))) | -33.7 kcal/mol | 50.7 °C
23 | GATCATTGAAATGATC ((((((....)))))) | -36.8 kcal/mol | 46 °C
24 | GATCATTGAGATGATC ((((((....)))))) | -39.4 kcal/mol | 49.8 °C

Row | Sequence | folding enthalpy [1] | Tm [2]
25 | GATCATTGCATGATC ((((((...)))))) | -34 kcal/mol | 50.4 °C
26 | GATCATTGGAATGATC ((((((....)))))) | -36.1 kcal/mol | 46.5 °C
27 | GATCATTGTCATGATC ((((((....)))))) | -31.7 kcal/mol | 46.2 °C
28 | GATCATTTATATGATC ((((((....)))))) | -35.6 kcal/mol | 48.4 °C
29 | GATCATTTCATGATC ((((((...)))))) | -40.6 kcal/mol | 51.8 °C
30 | GATCATTTCCATGATC ((((((....)))))) | -40.5 kcal/mol | 46.1 °C
31 | GATCATTTGATGATC ((((((...)))))) | -38.2 kcal/mol | 46.6 °C
32 | GATCCAAAACTGGATC ((((((....)))))) | -31.6 kcal/mol | 45.6 °C
33 | GATCCAAAAGTGGATC ((((((....)))))) | -27.5 kcal/mol | 43.9 °C
34 | GATCCAAAATTGGATC ((((((....)))))) | -35.8 kcal/mol | 48.1 °C
35 | GATCCAAAGATGGATC ((((((....)))))) | -26.4 kcal/mol | 44.5 °C
36 | GATCCAAATTGGATC ((((((...)))))) | -31.8 kcal/mol | 48.3 °C
37 | GATCCAACAATGGATC ((((((....)))))) | -32.7 kcal/mol | 47.1 °C
38 | GATCCAACGCTGGATC ((((((....)))))) | -38.3 kcal/mol | 49.1 °C
39 | GATCCAACGTGGATC ((((((...)))))) | -31.9 kcal/mol | 49.2 °C
40 | GATCCAAGAATGGATC ((((((....)))))) | -30.2 kcal/mol | 46.7 °C
41 | GATCCAAGACTGGATC ((((((....)))))) | -28.2 kcal/mol | 47.4 °C
42 | GATCCAAGCGTGGATC ((((((....)))))) | -35.7 kcal/mol | 50.6 °C
43 | GATCCAAGGCTGGATC ((((((....)))))) | -35.5 kcal/mol | 48.9 °C
44 | GATCCAAGTCTGGATC ((((((....)))))) | -41.8 kcal/mol | 49 °C
45 | GATCCAATCCTGGATC ((((((....)))))) | -37.7 kcal/mol | 49.2 °C
46 | GATCCAATCTTGGATC ((((((....)))))) | -33 kcal/mol | 54.3 °C
47 | GATCCAATGATGGATC ((((((....)))))) | -29.3 kcal/mol | 47.6 °C
48 | GATCCAATGTGGATC ((((((...)))))) | -32.5 kcal/mol | 50.8 °C

Row | Sequence | folding enthalpy [1] | Tm [2]
49 | GATCCAATTCTGGATC ((((((....)))))) | -39.7 kcal/mol | 49.5 °C
50 | GATCCAATTTGGATC ((((((...)))))) | -39.8 kcal/mol | 51.1 °C
51 | GATCCAATTTTGGATC ((((((....)))))) | -40.2 kcal/mol | 54 °C
52 | GATCCACACGTGGATC ((((((....)))))) | -35.1 kcal/mol | 59 °C
53 | GATCCACACTTGGATC ((((((....)))))) | -41.1 kcal/mol | 52.1 °C
54 | GATCCACATTGGATC ((((((...)))))) | -25.2 kcal/mol | 52.2 °C
55 | GATCCACCAGTGGATC ((((((....)))))) | -50.8 kcal/mol | 56.1 °C
56 | GATCCACCTTGGATC ((((((...)))))) | -31.7 kcal/mol | 51.2 °C
57 | GATCCACGATGGATC ((((((...)))))) | -27 kcal/mol | 48.6 °C
58 | GATCCACGATTGGATC ((((((....)))))) | -37 kcal/mol | 48 °C
59 | GATCCACGCATGGATC ((((((....)))))) | -32.1 kcal/mol | 52.8 °C
60 | GATCCACGGATGGATC ((((((....)))))) | -32.4 kcal/mol | 48.6 °C
61 | GATCCACGTTGGATC ((((((...)))))) | -29.7 kcal/mol | 50.6 °C
62 | GATCCACTCTTGGATC ((((((....)))))) | -35.1 kcal/mol | 51 °C
63 | GATCCACTGCTGGATC ((((((....)))))) | -41.4 kcal/mol | 50.4 °C
64 | GATCCACTGGTGGATC ((((((....)))))) | -39.4 kcal/mol | 59.1 °C
65 | GATCCACTTATGGATC ((((((....)))))) | -42.9 kcal/mol | 50.8 °C
66 | GATCCACTTCTGGATC ((((((....)))))) | -34.8 kcal/mol | 50.2 °C
67 | GATCCACTTTGGATC ((((((...)))))) | -33.3 kcal/mol | 53.1 °C
68 | GATCCAGACATGGATC ((((((....)))))) | -39.9 kcal/mol | 58 °C
69 | GATCCAGACGTGGATC ((((((....)))))) | -45.1 kcal/mol | 53.2 °C
70 | GATCCAGAGATGGATC ((((((....)))))) | -34.5 kcal/mol | 52.3 °C
71 | GATCCAGATTTGGATC ((((((....)))))) | -30 kcal/mol | 50.4 °C
72 | GATCCAGCATTGGATC ((((((....)))))) | -44.4 kcal/mol | 56 °C
